Reference: the array DNA melting data of Ke et al. (doi:10.1101/2024.01.08.574731)

What was measured:
[1] = melting temperature; fluorescence melt of hairpins on a sequencing array, two-state fit, raised by 9.35 °C to match UV melts; conditions: sodium 0.088 M
In short: (§1)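 Cy3 signals were normalised both to pre-quench Cy3 and to control constructs. They came from library hairpins carrying annealed Cy3 and quencher oligos on a sequenced MiSeq flow cell, imaged in 50 mM Na-HEPES pH 8.0, 25 mM NaCl, in 2.5 °C steps up to 60 °C. Bootstrapped two-state fits gave melting temperature and folding enthalpy, and four replicates were combined by inverse variance. Fitted temperatures were then raised by 9.35 °C to match UV melts.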

[2] = folding enthalpy; higher = less favourable; fluorescence melt of hairpins on a sequencing array, two-state fit; conditions: sodium 0.088 M
In short: as §1

Row | Sequence | Tm [1] [°C] | folding enthalpy [2] [kcal/mol]
1 | GAACACGGAAACGTGTTC (((((((....))))))) | 67.5 | -38.1
2 | GACATAGAAATATGTC ((((((....)))))) | 45.5 | -30
3 | GATCACATACGTGATC ((((((....)))))) | 57.4 | -41.2
4 | GATCAAGCTCTTGATC ((((((....)))))) | 48.3 | -38.9
5 | GTCGCACGAAAGTGGGAC (((.(((....))).))) | 67.4 | -38.5
6 | GCCTCCGGAAACGGGGGC (((.(((....))).))) | 67.1 | -31
7 | GAGATGACGAAAGTCCTC (((..(((....)))))) | 30 | -11.7
8 | GCCCTGCGAAAGCGGAGC ((.(.((....)).).)) | 51.5 | -15.5
9 | ACGCAGAAATGCGT (((((....))))) | 55.7 | -21.7
10 | GCAGGGCGAAAGCCAGGC ((..(((....)))..)) | 60.1 | -19.3
11 | GCGGAACCGAAAGGTCGC (((..(((....)))))) | 54.7 | -27.7
12 | GGTTGAGGAAACTTAACC ((((.((....)).)))) | 39.8 | -31.9
13 | GACTGTGGAAACACAGCC (.(((((....))))).) | 43.7 | -13.7
14 | GATGTCCCGAAAGGGATC (((..(((....)))))) | 33.6 | -9.1
15 | GATCGACTTTTCGATC ((((((....)))))) | 51.6 | -35.1
16 | CGTTCGGAAACGAGGACG ((((((....)))..))) | 34.7 | -14.1
17 | GTAGGGTCGAAAGACTAC (((..(((....)))))) | 32.5 | -12.2
18 | GGTGGCGAAAGCCAACC ((((((....))).))) | 64.5 | -16.9
19 | GCAGCAGGAAACCGCTGC (((((.(....).))))) | 58.1 | -41.3
20 | GAGAAAGGAAACTTTCCC (.(((((....))))).) | 25.1 | -12.3
21 | GTGCGTGGAAACGCGCAC (((((.(....).))))) | 65.6 | -23.7
22 | GTAATCGGAAACGATCAC ((.((((....)))).)) | 33.9 | -25
23 | GCGCGGCGAAAGCGGAGC ((.(.((....)).).)) | 60.4 | -22.5

Row | Sequence | Tm [1] [°C] | folding enthalpy [2] [kcal/mol]
24 | GATCCATCTTTGGATC ((((((....)))))) | 52.6 | -37.5
25 | GTACTCGAAAGAGTCTAC ((((((....)))..))) | 35.5 | -14.6
26 | GTTGACGAAAGTCGAAC ((((((....))).))) | 45.4 | -18.4
27 | GTCGGGCGAAAGCCGAC (((.(((....)))))) | 68.6 | -23
28 | GGGATCGAAAGATAGCCC ((((((....)))..))) | 32.4 | -17.3
29 | GCGAGCATCGC ((((...)))) | 62.1 | -21.8
30 | GACTGGGCGAAAGCCGTC (((..(((....)))))) | 56.1 | -10.4
31 | GCGGATGGAAACGTCCGC (((((.(....).))))) | 62.6 | -45.9
32 | GGGGCAGGAAACTACCCC ((((.((....)).)))) | 49 | -29.4
33 | GCGGTGCGAAAGCATGGC ((..(((....)))..)) | 56.1 | -21.8
34 | GCGCTGCGAAAGCCCCGC (((..((....))..))) | 41.5 | -22.5
35 | GATCTCGGAAACGAGACC (.(((((....))))).) | 40.7 | -16.5
36 | GGCCTAGGAAACTAGGTC (.(((((....))))).) | 51.6 | -33.7
37 | GCGTACGAAAGTACACGC ((((((....)))..))) | 52.6 | -19.1
38 | GCGTTGCGAAAGCGCCGC (((..((....))..))) | 58.4 | -14.8
39 | GATCGCAACAGCGATC ((((((....)))))) | 69.1 | -35.4
40 | GCGGTACGAAAGTATCGC (((.(((....))).))) | 64.7 | -56.1
41 | GTCAAGGGAAACCCTGAC ((((.((....)).)))) | 43.7 | -33.8
42 | GATCATCAAGATGATC ((((((....)))))) | 49.8 | -40.4
43 | GGATTTACGAAAGTATCC (((..(((....)))))) | 31 | -21
44 | GTCTGCGGAAACGTGGAC (((..((....))..))) | 47.5 | -32.4
45 | GATACTGGAAACAGTGTC ((.((((....)))).)) | 44.7 | -25.9
46 | GATCCGTAGACGGATC ((((((....)))))) | 58.2 | -42.9

Row | Sequence | Tm [1] [°C] | folding enthalpy [2] [kcal/mol]
47 | GATCTCATCAGAGATC ((((((....)))))) | 55.6 | -35.2
48 | GATCAAGTGTTTGATC ((((((....)))))) | 43.5 | -31.8
49 | GATCGAAAGTTCGATC ((((((....)))))) | 50.4 | -36.2
50 | GATCAGTGCTCTGATC ((((((....)))))) | 52.1 | -26.4
51 | GATCATGAATATGATC ((((((....)))))) | 54.5 | -46.8
52 | GTCTAACCGAAAGGTGAC (((..(((....)))))) | 42.2 | -17.6
53 | GTTACCGAAAGGTGGAAC ((((((....)))..))) | 28.1 | -10.2
54 | GCGGGGTCGAAAGACCGC (((..(((....)))))) | 57.7 | -12.8
55 | GATCGGGGAAACCCGATC (((((((....))))))) | 69 | -42.5
56 | GGTGGAACGAAAGTTACC (((..(((....)))))) | 36.5 | -17.3
57 | GTCCGCGAAAGCGAAGAC ((((((....)))..))) | 45.4 | -17.4
58 | GGAGATCCGAAAGGATCC (((..(((....)))))) | 42 | -9.31
59 | GATCACTAGTGTGATC ((((((....)))))) | 55.1 | -37.6
60 | GTCCAGGGAAACCCGGAC ((((.((....)).)))) | 51 | -36.1
61 | GCTGGCCGAAAGGCGAGC (((.(((....))).))) | 66.5 | -26.3
62 | GATGCCGAAAGGCTTATC ((((((....)))..))) | 31.5 | -6.76
63 | GCAGACGAAAGTCCGTGC ((((((....)))..))) | 38.6 | -15.1
64 | GGTCTTGAAAAAGACC ((((((....)))))) | 57.2 | -40.4
65 | GAAGTTGAAAAACTTC ((((((....)))))) | 48.5 | -28.1
66 | GATCGGTACGCCGATC ((((((....)))))) | 63.6 | -38.6
67 | GATCTGCCCCCAGATC ((((((....)))))) | 48.3 | -34.5
68 | GATCGTCAGCACGATC ((((((....)))))) | 52.6 | -27.8
69 | CGTGCGGAAACGCCTACG ((((((....)))..))) | 39.1 | -15.3

Row | Sequence | Tm [1] [°C] | folding enthalpy [2] [kcal/mol]
70 | GGCCCTACGAAAGTAGCC (((..(((....)))))) | 31 | -15.3
71 | GATCTGGGCACAGATC ((((((....)))))) | 59.3 | -40
72 | GAAAGAGGAAACTCTTTC (((((((....))))))) | 51.2 | -37.8
73 | GGATCCGAAAGGACGTCC ((((((....)))..))) | 31.9 | -13.8
74 | GATCAACCATTTGATC ((((((....)))))) | 42.3 | -32.8
75 | GCTCGGCGAAAGCTGCGC ((.(.((....)).).)) | 56.2 | -17.4
76 | GATCTTGCGCAAGATC ((((((....)))))) | 55.5 | -54.1
77 | GACAACGAAAGTTTAGTC ((((((....)))..))) | 30.4 | -16
78 | GGCGTCGGAAACGGTGCC (((..((....))..))) | 51.6 | -30.6
79 | GCGGTCGGAAACGGTCGC (((..((....))..))) | 52.2 | -25.1
80 | GCGGATCGAAAGATTCGC (((.(((....))).))) | 60.8 | -45.9
81 | GCTGCCGGAAACGGTGGC ((..(((....)))..)) | 55.1 | -40
82 | GACTTCACGAAAGTGGTC (((..(((....)))))) | 31.4 | -12.1
83 | GGGATCGGAAACGGTTCC ((.(.((....)).).)) | 40.9 | -35.7
84 | GATGGGGGAAACTCCATC (((((.(....).))))) | 49.2 | -32.9
85 | GTGACTGGAAACGGTTAC ((.((.(....).)).)) | 36.9 | -8.77
86 | GGTCACGAAAGTGGCACC ((((((....)))..))) | 47.6 | -11.7
87 | GGGTTTGCGAAAGCACCC (((..(((....)))))) | 47.3 | -18.9
88 | GCACTCGAAAGAGATGC ((((((....))).))) | 49.4 | -29.4
89 | GCGTCCGCACGC ((((....)))) | 52.8 | -17.2
90 | GTGAGCCGAAAGGCCCAC (((.(((....))).))) | 55.3 | -23.3
91 | GTGGAGCGAAAGCTTCAC (((.(((....))).))) | 58.1 | -35.6
92 | GATAGAGAAATCTATC ((((((....)))))) | 36.8 | -21.5
